How the values were obtained:
Mus musculus [1] = experiment: Toxicity in mouse P388 cells allografted CD2F1 mouse assessed as body weight loss at 30 mg/kg, ip of total 9 doses starting 24 hrs post tumor inoculation measured on day 5 of inoculation relative to control; assay type: organism-based; parameters: dose 30 mg/kg, route intraperitoneal; settings: in vivo
Summary of the method: (§1)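 Male CD2F1 mice inoculated ip with 6×10^6 P388 leukemia cells. Compounds given ip as distilled water–Tween 80 suspension, nine daily doses starting 24 h after inoculation; six mice per dose group. Treated-minus-control body-weight change (T − C) and toxicity-day survivors recorded on day 5 (4 days after first dose).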

P388 [2] = experiment: Antitumor activity against mouse P388 cells allografted in CD2F1 mouse assessed as increase in mouse survival at 7.5 mg/kg, ip of total 9 doses starting 24 hrs post tumor inoculation measured on day 5 of inoculation relative to control; assay type: functional; settings: route intraperitoneal
Summary of the method: (§2)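 Male CD2F1 mice inoculated ip with 6×10^6 P388 leukemia cells. Dosing was ip as a suspension in distilled water–Tween 80, nine daily doses starting 24 h after inoculation. Activity was read as median survival time of treated vs control mice (% T/C); % T/C ≥ 120 was considered significant. Groups were 6 mice.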

Mus musculus [3] = experiment: Toxicity in mouse P388 cells allografted CD2F1 mouse assessed as mouse survival at 15 mg/kg, ip of total 9 doses starting 24 hrs post tumor inoculation measured on day 5 of inoculation relative to control; assay type: organism-based; parameters: dose 15 mg/kg, route intraperitoneal; settings: in vivo
Summary of the method: (§3)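 Male CD2F1 mice bearing ip P388 leukemia (6×10^6 cells) were dosed ip with nine daily doses in distilled water–Tween 80 suspension, starting 24 h after inoculation. Survivors per group of 6 were counted on day 5, i.e. 4 days after the first dose. Body-weight change of treated minus control mice was also recorded.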

Mus musculus [4] = experiment: Toxicity in mouse P388 cells allografted CD2F1 mouse assessed as mouse survival at 7.5 mg/kg, ip of total 9 doses starting 24 hrs post tumor inoculation measured on day 5 of inoculation relative to control; assay type: organism-based; parameters: dose 7.5 mg/kg, route intraperitoneal; settings: in vivo; summary of the method: as §3
Mus musculus [5] = experiment: Toxicity in mouse P388 cells allografted CD2F1 mouse assessed as body weight loss at 15 mg/kg, ip of total 9 doses starting 24 hrs post tumor inoculation measured on day 5 of inoculation relative to control; assay type: organism-based; parameters: dose 15 mg/kg, route intraperitoneal; settings: in vivo; summary of the method: as §1
Mus musculus [6] = experiment: Toxicity in mouse P388 cells allografted CD2F1 mouse assessed as mouse survival at 30 mg/kg, ip of total 9 doses starting 24 hrs post tumor inoculation measured on day 5 of inoculation relative to control; assay type: organism-based; parameters: dose 30 mg/kg, route intraperitoneal; settings: in vivo; summary of the method: as §3
P388 [7] = experiment: Antitumor activity against mouse P388 cells allografted in CD2F1 mouse assessed as increase in mouse survival at 60 mg/kg, ip of total 9 doses starting 24 hrs post tumor inoculation measured on day 5 of inoculation relative to control; assay type: functional; settings: route intraperitoneal; summary of the method: as §2
P388 [8] = experiment: Antitumor activity against mouse P388 cells allografted in CD2F1 mouse assessed as increase in mouse survival at 15 mg/kg, ip of total 9 doses starting 24 hrs post tumor inoculation measured on day 5 of inoculation relative to control; assay type: functional; settings: route intraperitoneal; summary of the method: as §2
Mus musculus [9] = experiment: Toxicity in mouse P388 cells allografted CD2F1 mouse assessed as body weight loss at 7.5 mg/kg, ip of total 9 doses starting 24 hrs post tumor inoculation measured on day 5 of inoculation relative to control; assay type: organism-based; parameters: dose 7.5 mg/kg, route intraperitoneal; settings: in vivo; summary of the method: as §1
Mus musculus [10] = experiment: Toxicity in mouse P388 cells allografted CD2F1 mouse assessed as body weight loss at 120 mg/kg, ip of total 9 doses starting 24 hrs post tumor inoculation measured on day 5 of inoculation relative to control; assay type: organism-based; parameters: dose 120 mg/kg, route intraperitoneal; settings: in vivo; summary of the method: as §1
P388 [11] = experiment: Antitumor activity against mouse P388 cells allografted in CD2F1 mouse assessed as increase in mouse survival at 30 mg/kg, ip of total 9 doses starting 24 hrs post tumor inoculation measured on day 5 of inoculation relative to control; assay type: functional; settings: route intraperitoneal; summary of the method: as §2
Mus musculus [12] = experiment: Toxicity in mouse P388 cells allografted CD2F1 mouse assessed as body weight loss at 60 mg/kg, ip of total 9 doses starting 24 hrs post tumor inoculation measured on day 5 of inoculation relative to control; assay type: organism-based; parameters: dose 60 mg/kg, route intraperitoneal; settings: in vivo; summary of the method: as §1
P388 [13] = experiment: Antitumor activity against mouse P388 cells allografted in CD2F1 mouse assessed as increase in mouse survival at 200 mg/kg, ip of total 9 doses starting 24 hrs post tumor inoculation measured on day 5 of inoculation relative to control; assay type: functional; settings: route intraperitoneal; summary of the method: as §2
Mus musculus [14] = experiment: Toxicity in mouse P388 cells allografted CD2F1 mouse assessed as body weight loss at 50 mg/kg, ip of total 9 doses starting 24 hrs post tumor inoculation measured on day 5 of inoculation relative to control; assay type: organism-based; parameters: dose 50 mg/kg, route intraperitoneal; settings: in vivo; summary of the method: as §1
Mus musculus [15] = experiment: Toxicity in mouse P388 cells allografted CD2F1 mouse assessed as mouse survival at 12.5 mg/kg, ip of total 9 doses starting 24 hrs post tumor inoculation measured on day 5 of inoculation relative to control; assay type: organism-based; parameters: dose 12.5 mg/kg, route intraperitoneal; settings: in vivo; summary of the method: as §3
Mus musculus [16] = experiment: Toxicity in mouse P388 cells allografted CD2F1 mouse assessed as body weight loss at 100 mg/kg, ip of total 9 doses starting 24 hrs post tumor inoculation measured on day 5 of inoculation relative to control; assay type: organism-based; parameters: dose 100 mg/kg, route intraperitoneal; settings: in vivo; summary of the method: as §1
Mus musculus [17] = experiment: Toxicity in mouse P388 cells allografted CD2F1 mouse assessed as mouse survival at 50 mg/kg, ip of total 9 doses starting 24 hrs post tumor inoculation measured on day 5 of inoculation relative to control; assay type: organism-based; parameters: dose 50 mg/kg, route intraperitoneal; settings: in vivo; summary of the method: as §3
P388 [18] = experiment: Antitumor activity against mouse P388 cells allografted in CD2F1 mouse assessed as increase in mouse survival at 100 mg/kg, ip of total 9 doses starting 24 hrs post tumor inoculation measured on day 5 of inoculation relative to control; assay type: functional; settings: route intraperitoneal; summary of the method: as §2
Mus musculus [19] = experiment: Toxicity in mouse P388 cells allografted CD2F1 mouse assessed as body weight loss at 12.5 mg/kg, ip of total 9 doses starting 24 hrs post tumor inoculation measured on day 5 of inoculation relative to control; assay type: organism-based; parameters: dose 12.5 mg/kg, route intraperitoneal; settings: in vivo; summary of the method: as §1
P388 [20] = experiment: Antitumor activity against mouse P388 cells allografted in CD2F1 mouse assessed as increase in mouse survival at 12.5 mg/kg, ip of total 9 doses starting 24 hrs post tumor inoculation measured on day 5 of inoculation relative to control; assay type: functional; settings: route intraperitoneal; summary of the method: as §2
P388 [21] = experiment: Antitumor activity against mouse P388 cells allografted in CD2F1 mouse assessed as increase in mouse survival at 25 mg/kg, ip of total 9 doses starting 24 hrs post tumor inoculation measured on day 5 of inoculation relative to control; assay type: functional; settings: route intraperitoneal; summary of the method: as §2
Mus musculus [22] = experiment: Toxicity in mouse P388 cells allografted CD2F1 mouse assessed as mouse survival at 25 mg/kg, ip of total 9 doses starting 24 hrs post tumor inoculation measured on day 5 of inoculation relative to control; assay type: organism-based; parameters: dose 25 mg/kg, route intraperitoneal; settings: in vivo; summary of the method: as §3
P388 [23] = experiment: Antitumor activity against mouse P388 cells allografted in CD2F1 mouse assessed as increase in mouse survival at 50 mg/kg, ip of total 9 doses starting 24 hrs post tumor inoculation measured on day 5 of inoculation relative to control; assay type: functional; settings: route intraperitoneal; summary of the method: as §2
Mus musculus [24] = experiment: Toxicity in mouse P388 cells allografted CD2F1 mouse assessed as body weight loss at 200 mg/kg, ip of total 9 doses starting 24 hrs post tumor inoculation measured on day 5 of inoculation relative to control; assay type: organism-based; parameters: dose 200 mg/kg, route intraperitoneal; settings: in vivo; summary of the method: as §1
Mus musculus [25] = experiment: Toxicity in mouse P388 cells allografted CD2F1 mouse assessed as body weight loss at 25 mg/kg, ip of total 9 doses starting 24 hrs post tumor inoculation measured on day 5 of inoculation relative to control; assay type: organism-based; parameters: dose 25 mg/kg, route intraperitoneal; settings: in vivo; summary of the method: as §1
Mus musculus [26] = experiment: Toxicity in mouse P388 cells allografted CD2F1 mouse assessed as mouse survival at 200 mg/kg, ip of total 9 doses starting 24 hrs post tumor inoculation measured on day 5 of inoculation relative to control; assay type: organism-based; parameters: dose 200 mg/kg, route intraperitoneal; settings: in vivo; summary of the method: as §3
Mus musculus [27] = experiment: Toxicity in mouse P388 cells allografted CD2F1 mouse assessed as mouse survival at 100 mg/kg, ip of total 9 doses starting 24 hrs post tumor inoculation measured on day 5 of inoculation relative to control; assay type: organism-based; parameters: dose 100 mg/kg, route intraperitoneal; settings: in vivo; summary of the method: as §3

CCCCOc1ccc(-c2c(COC(=O)NC)c(COC(=O)NC)c(C)n2C)cc1
Activity (Mus musculus [1]): 2.8 g | T/C (P388 [2]): 137% | Activity (Mus musculus [3]): Non-toxic | Activity (Mus musculus [4]): Non-toxic | Activity (Mus musculus [5]): 2.1 g | Activity (Mus musculus [6]): Non-toxic | T/C (P388 [7]): 90% | T/C (P388 [8]): 146% | Activity (Mus musculus [9]): 1.3 g | Activity (Mus musculus [10]): 3.4 g | T/C (P388 [11]): 144% | Activity (Mus musculus [12]): 4.1 g

CNC(=O)OCc1c(COC(=O)NC)c(-c2ccc(Sc3ccccc3)cc2)n(C)c1C
T/C (P388 [13]): 108% | Activity (Mus musculus [14]): 2.1 g | Activity (Mus musculus [15]): Non-toxic | Activity (Mus musculus [16]): 3.3 g | Activity (Mus musculus [17]): Non-toxic | T/C (P388 [18]): 171% | Activity (Mus musculus [19]): 0.9 g | T/C (P388 [20]): 142% | T/C (P388 [21]): 146% | Activity (Mus musculus [22]): Non-toxic | T/C (P388 [23]): 162% | Activity (Mus musculus [24]): 3 g | Activity (Mus musculus [25]): 2.1 g | Activity (Mus musculus [26]): Non-toxic | Activity (Mus musculus [27]): Non-toxic

— ChEMBL document CHEMBL3243962, “Antileukemic activity of derivatives of 1,2-dimethyl-3,4-bis(hydroxymethyl)-5-phenylpyrrole bis(N-methylcarbamate)” (J Med Chem, 1979)
